Measurements pooled from the literature.
Protocols differ between the studies behind these lines.
Target: Serine/threonine-protein kinase Nek3 (NEK3, Homo sapiens, UniProt P51956)
One construct used (P51956 1-506): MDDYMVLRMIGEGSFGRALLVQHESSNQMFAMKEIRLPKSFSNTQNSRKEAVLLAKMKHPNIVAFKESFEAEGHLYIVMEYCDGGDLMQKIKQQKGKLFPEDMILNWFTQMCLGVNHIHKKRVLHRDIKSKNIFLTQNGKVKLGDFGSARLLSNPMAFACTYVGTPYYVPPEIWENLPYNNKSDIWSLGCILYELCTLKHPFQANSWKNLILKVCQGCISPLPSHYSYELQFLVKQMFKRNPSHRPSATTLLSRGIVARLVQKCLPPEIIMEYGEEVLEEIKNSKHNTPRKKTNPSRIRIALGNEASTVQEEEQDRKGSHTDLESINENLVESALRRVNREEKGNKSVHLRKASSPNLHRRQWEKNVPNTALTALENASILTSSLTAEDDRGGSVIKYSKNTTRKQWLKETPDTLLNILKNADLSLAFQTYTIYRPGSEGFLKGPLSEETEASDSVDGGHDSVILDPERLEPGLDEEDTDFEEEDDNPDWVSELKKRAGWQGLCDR

`Nc1ncnc2occ(-c3ccc(NC(=O)Nc4cc(C(F)(F)F)ccc4F)cc3)c12` has a remaining signal of 63% (cell-free assay, inhibitor; 20 µM).
`Cn1cnc(Br)c1C1=CN(c2ncnc3[nH]cnc23)CCS1` gave an inhibition of 79.9% (enzyme activity, inhibitor, radiometric; 2 µM).
The remaining binding of `CO[C@@H](C)c1c(Nc2ccc([C@@H](N(C)C(=O)C3CCS(=O)(=O)CC3)C(F)(F)F)cc2)cnc2cc(Cl)nn12` is reported as 61% (cell-free assay, competition with immobilised ligand; 1 µM).
For `Cc1ccc(Nc2nccc(N(C)c3ccc4c(C)n(C)nc4c3)n2)cc1S(N)(=O)=O`, the remaining activity was 94.2% (enzyme activity, inhibitor; 0.5 µM).
`COc1cccc2c(NCc3ccccc3)nc(-n3c(N)nc4ccccc43)nc12` gave an inhibition of 2.9% (target engagement in cells, inhibitor, chemoproteomics; 20 mM).
The remaining binding of `Nc1c(C(=O)NCc2ccc(C(=O)NCCCC3CCCCC3)cc2)cnn1-c1ccccc1` is reported as 100% (cell-free assay, competition with immobilised ligand; 0.1 µM).
`Cc1cnc(NC2CCOCC2)nc1-n1cnc(C(=O)NC(CN)c2cc(F)cc(Cl)c2)c1` (stereo not drawn) has a remaining activity of 65% (enzyme activity, inhibitor, radiometric; 1 µM).
For `CC(C)(O)[C@H]1CC[C@H](Nc2ccc3ncc(-c4cccc(C(F)(F)F)c4)n3n2)CC1`, the remaining activity was 91% (enzyme activity, inhibitor; 1 µM).
With `CCCS(=O)(=O)Nc1ccc(F)c(C(=O)c2c[nH]c3ncc(-c4ccc(Cl)cc4)cc23)c1F` the inhibition was < 10% (enzyme activity, inhibitor; 1 µM).
`O=C(Nc1cnn(-c2csc(C(=O)NC3COC3)c2)c1)Nc1ccccc1Cl` gave a remaining activity of 103% (enzyme activity, inhibitor; 5 µM).
With `CNC(=O)c1ccc(Nc2ncc(C(F)(F)F)c(NCc3nccnc3N(C)S(C)(=O)=O)n2)cc1` the remaining binding was 100% (cell-free assay, competition with immobilised ligand; 0.1 µM).
The inhibition of `c1ccc(CNc2nc(N3CCOc4ccccc43)nc3c2CCCC3)cc1` is reported as 5.9% (target engagement in cells, inhibitor, chemoproteomics; 20 mM).
`CNC(=O)c1cc(Oc2ccc(NC(=O)Nc3ccc(Cl)c(C(F)(F)F)c3)cc2)ccn1` has a remaining signal of 97.2% (cell-free assay; 0.5 µM).
`Cn1nc(C(=O)NCc2ccc(C(=O)O)cc2)cc1-c1ccc2[nH]ccc2c1` has a remaining binding of 100% (cell-free assay, competition with immobilised ligand; 0.1 µM).
For `Cc1ccc(NC(=O)c2ccc(C)c(C(F)(F)F)c2)cc1C#Cc1nn(C2CCC(O)CC2)c2ncnc(N)c12` (stereo not drawn), the remaining signal was 102% (cell-free assay; 10 µM).
With `CC(C)(C)c1nc(-c2cccc(NS(=O)(=O)c3c(F)cccc3F)c2F)c(-c2ccnc(N)n2)s1` the remaining activity was 85% (enzyme activity, inhibitor, radiometric; 1 µM).
`N#CCCc1ccc2c(c1)-c1[nH]c3ccc([N+](=O)[O-])cc3c1CC(=O)N2` has a remaining signal of 104% (cell-free assay; 0.5 µM).
`Nc1cnc(N2CCc3cc(S(=O)(=O)Nc4c(F)cc(Cl)cc4F)cc(N4CCCC4=O)c32)nc1` has a remaining binding of 100% (cell-free assay, competition with immobilised ligand; 1 µM).
